High-throughput results deposited in PubChem by several laboratories.
MT1-MMP act inh: MT1-MMP (human) activation inhibition; P50281; HT1080 RFP-PRO-GFP cells, GFP/RFP ratio fluorescence, overnight; percent of plate control window, DMSO zero; GFP/RFP ratio change, % at 20 µM; 360,000 compounds, 0.061% hits;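 active means GFP/RFP ratio change of at least 30% with cell ATP level not reduced by more than half and red fluorescence within 50% of control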
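Assay system – RFP-PRO-GFP reporter HT1080 cells · Compound dosing – single dose of 20 µM compound, 1% DMSO final · Incubation – overnight compound exposure at 37 °C · Measure – GFP/RFP fluorescence ratio · Benchmarks – DMSO wells and RFP-L50D-GFP cells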
TLR9-MyD88 block: inhibitors of human TLR9-MyD88 binding | Q9NR96+Q99836 | CHO BLA complementation TLR9-MyD88, CCF4 FRET ratio | inhibition, % at 4.98 µM | 340,000 compounds, 0.21% hits | AID 504734;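 active means inhibition above the mean over all tested compounds plus 3 SD, cut at about 21% in these data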;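 further: 0% = DMSO only wells and 100% = clavulanate BLA inhibitor control wells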
SKN-1 inh: inhibitors of C. elegans SKN-1 | C. elegans VP596 Pgst-4::GFP/RFP ratio, acrylamide-induced, 24 h | inhibition, % at 21.8 µM | 360,000 compounds, 0.49% hits;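 active means interference check ratio from 0.5 to 1.5 plus GFP to RFP signal ratio inhibition reaching or exceeding a fixed threshold, cut at about 30% in these data, passing the limit was not always enough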
TLR4 MyD88 comp: TLR4-MyD88 interaction inhibition in cells | HeLa CL3-4 TLR4/MyD88 BLA complementation, FRET ratio | inhibition, % at 8.4 µM | 200,000 compounds, 0.18% hits | AID 861; in the data active means inhibition above about 25%;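 further: 0% = vehicle and 100% = reference inhibitor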
Target sequence (O00206 whole entry, looked up): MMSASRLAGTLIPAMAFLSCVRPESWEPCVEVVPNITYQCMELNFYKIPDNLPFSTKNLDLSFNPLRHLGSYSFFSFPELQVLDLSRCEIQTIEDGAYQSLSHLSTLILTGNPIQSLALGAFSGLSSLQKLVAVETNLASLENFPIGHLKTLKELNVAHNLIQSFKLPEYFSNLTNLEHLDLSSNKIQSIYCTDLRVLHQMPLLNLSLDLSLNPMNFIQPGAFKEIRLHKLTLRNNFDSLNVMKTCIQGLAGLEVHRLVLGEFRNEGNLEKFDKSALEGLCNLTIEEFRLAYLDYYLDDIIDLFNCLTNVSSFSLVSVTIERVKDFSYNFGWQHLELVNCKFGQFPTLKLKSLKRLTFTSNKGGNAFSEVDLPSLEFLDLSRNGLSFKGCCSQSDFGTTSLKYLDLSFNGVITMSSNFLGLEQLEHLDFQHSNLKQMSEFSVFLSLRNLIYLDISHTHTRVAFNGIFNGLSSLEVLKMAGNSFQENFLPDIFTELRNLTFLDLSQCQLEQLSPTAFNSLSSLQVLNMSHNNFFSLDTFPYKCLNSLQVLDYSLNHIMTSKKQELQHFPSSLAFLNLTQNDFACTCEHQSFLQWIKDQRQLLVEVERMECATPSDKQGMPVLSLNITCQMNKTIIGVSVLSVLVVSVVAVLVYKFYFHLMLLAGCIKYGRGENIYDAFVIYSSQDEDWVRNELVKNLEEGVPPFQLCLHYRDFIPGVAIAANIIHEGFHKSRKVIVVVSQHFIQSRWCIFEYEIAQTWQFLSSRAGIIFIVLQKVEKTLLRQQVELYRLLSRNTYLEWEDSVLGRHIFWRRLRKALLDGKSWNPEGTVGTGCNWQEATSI
Target sequence (Q99836 whole entry, looked up): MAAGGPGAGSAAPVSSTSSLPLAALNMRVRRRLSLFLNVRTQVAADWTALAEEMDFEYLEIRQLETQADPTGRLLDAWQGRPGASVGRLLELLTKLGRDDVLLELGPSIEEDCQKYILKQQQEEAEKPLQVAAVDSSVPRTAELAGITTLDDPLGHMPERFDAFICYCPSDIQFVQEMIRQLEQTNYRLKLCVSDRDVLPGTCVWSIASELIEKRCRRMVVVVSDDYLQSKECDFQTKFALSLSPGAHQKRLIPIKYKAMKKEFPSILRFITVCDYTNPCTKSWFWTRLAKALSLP
NOD2 RIPK2 PPI: inhibitors of human NOD2-RIPK2 interaction. O43353. CHO BLA complementation NOD2-RIPK2, CCF4 ratio. inhibition, % at 4.98 µM. 360,000 compounds, 0.38% hits. AID 624267; in the data active means inhibition above about 21%;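 further: 0% = vehicle only and 100% = reference blocker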
Numbers without * were called inactive. In the library only some 0.99% were active in any assay of this set; here they are far more common.

Results for CC(C)OC(=O)CSc1nnc(SCc2cccc3ccccc23)s1 ?
MT1-MMP act inh: -2; TLR9-MyD88 block: 5; SKN-1 inh: 32*; TLR4 MyD88 comp: 11; NOD2 RIPK2 PPI: -5

How did Cc1ccc(S(=O)(=O)Nc2ccc(F)cc2)cc1C(=O)N1CCOCC1 do in these assays?
MT1-MMP act inh: -1; TLR9-MyD88 block: -8; SKN-1 inh: 12; NOD2 RIPK2 PPI: -7

What do the screens show for `Clc1ccc(OCCSc2ncccn2)c(Br)c1`?
MT1-MMP act inh: 2; TLR9-MyD88 block: -1; SKN-1 inh: 53*; TLR4 MyD88 comp: -8; NOD2 RIPK2 PPI: -9

Results for CCOC(=O)N1CCN(C(=O)Nc2ccc(Cl)cc2)CC1 ?
MT1-MMP act inh: -2; TLR9-MyD88 block: -5; SKN-1 inh: 35*; TLR4 MyD88 comp: -1; NOD2 RIPK2 PPI: 2

Results for Cc1ccccc1CNC(=O)c1ccc2sc([C@H]3C[C@H](O)[C@@H](CO)O3)nc2c1 ?
MT1-MMP act inh: 2; SKN-1 inh: 39*; NOD2 RIPK2 PPI: -7

What do the screens show for `CC1=NN(c2ccccc2)C(=O)/C1=C/N(C)C`?
MT1-MMP act inh: 0; TLR9-MyD88 block: -9; SKN-1 inh: -9; NOD2 RIPK2 PPI: 3

How did Cc1nc2ccccc2n1S(=O)(=O)N(C)C do in these assays?
MT1-MMP act inh: -1; TLR9-MyD88 block: -4; SKN-1 inh: -3; TLR4 MyD88 comp: -14; NOD2 RIPK2 PPI: 6

Results for COc1cc2c(cc1NC(=O)c1cccnc1)CCCC2 ?
MT1-MMP act inh: -7; TLR9-MyD88 block: -6; SKN-1 inh: 38*; TLR4 MyD88 comp: -4; NOD2 RIPK2 PPI: -5

Results for O=C(Nc1cccc(-c2csc(Nc3ccccc3)n2)c1)c1ccccc1 ?
MT1-MMP act inh: 5; TLR9-MyD88 block: -4; SKN-1 inh: 46*; NOD2 RIPK2 PPI: 4

How did COC(=O)C1C2CC3c4[nH]c5cc(OC)ccc5c4CCN3CC2CC(OC(=O)CC(C)=O)C1OC (stereo not drawn) do in these assays?
MT1-MMP act inh: -56; TLR9-MyD88 block: 5; SKN-1 inh: 47*; NOD2 RIPK2 PPI: 0

How did CSCC[C@H](NC(=O)OC(C)(C)C)C(=O)NCC1CCC(C(=O)N[C@@H](Cc2ccccc2)C(=O)O)CC1 (stereo partly drawn) do in these assays?
MT1-MMP act inh: -2; TLR9-MyD88 block: 5; SKN-1 inh: -6; NOD2 RIPK2 PPI: -12

Results for Cc1cc(C)c2cc(C#N)c(N3CCCC3)nc2c1 ?
MT1-MMP act inh: -3; TLR9-MyD88 block: -3; SKN-1 inh: 48*; TLR4 MyD88 comp: 3; NOD2 RIPK2 PPI: -3

What do the screens show for `CCCOc1ccc(OCCSc2ncccn2)cc1`?
MT1-MMP act inh: 4; TLR9-MyD88 block: -3; SKN-1 inh: 38*; TLR4 MyD88 comp: -4; NOD2 RIPK2 PPI: -4

Results for Brc1ccc(/C=N/Nc2ccc3ccccc3n2)cc1 ?
TLR9-MyD88 block: 1; SKN-1 inh: 45*; TLR4 MyD88 comp: 0; NOD2 RIPK2 PPI: -18

Results for Cc1cccc(C)c1N(CC(=O)Nc1cccc(N(C)S(C)(=O)=O)c1)S(C)(=O)=O ?
MT1-MMP act inh: -1; TLR9-MyD88 block: 6; SKN-1 inh: 37*; TLR4 MyD88 comp: -8; NOD2 RIPK2 PPI: 1

How did Nc1ccc(N=Nc2ccccc2)c2ccccc12 do in these assays?
MT1-MMP act inh: 3; TLR9-MyD88 block: -3; SKN-1 inh: -5; NOD2 RIPK2 PPI: -1

How did CC(=O)O[C@H]1[C@@H](O)[C@H](O)[C@H](Oc2c(O)c(C)c3c4c2[C@@H](C)CC[C@@H]4[C@@H](C)C[C@@H]3C=C(C)C)O[C@H]1C do in these assays?
MT1-MMP act inh: 1; SKN-1 inh: 40*; NOD2 RIPK2 PPI: -5

What do the screens show for `Clc1ccc(-c2nnn(Cc3nc4ccccc4s3)n2)cc1`?
MT1-MMP act inh: 1; TLR9-MyD88 block: 5; SKN-1 inh: 57*; TLR4 MyD88 comp: -12; NOD2 RIPK2 PPI: -11

What do the screens show for `COCCn1c(SCc2ccc(OC)c(F)c2)nnc1-c1ccncc1`?
MT1-MMP act inh: -5; TLR9-MyD88 block: -3; SKN-1 inh: -11; NOD2 RIPK2 PPI: -10

How did c1ccc(CCNc2ncnc3ccccc23)cc1 do in these assays?
MT1-MMP act inh: -13; TLR9-MyD88 block: -8; SKN-1 inh: 8; TLR4 MyD88 comp: 0; NOD2 RIPK2 PPI: -3

What do the screens show for `Cc1ccc(NC(=O)CS(=O)CC(=O)Nc2ccc(N3CCOCC3)cc2)cc1Cl` (stereo not drawn)?
MT1-MMP act inh: 3; TLR9-MyD88 block: -2; SKN-1 inh: 11; TLR4 MyD88 comp: 7; NOD2 RIPK2 PPI: 4

How did Fc1ccc(OCc2nc3ccccc3s2)cc1 do in these assays?
MT1-MMP act inh: -4; TLR9-MyD88 block: -10; SKN-1 inh: 38*; TLR4 MyD88 comp: -3; NOD2 RIPK2 PPI: 0

How did COC(=O)c1cc(-c2ccc(OC)cc2)n[nH]1 do in these assays?
MT1-MMP act inh: 0; TLR9-MyD88 block: 2; SKN-1 inh: 11; TLR4 MyD88 comp: 12; NOD2 RIPK2 PPI: -6

Results for COc1ccc(-n2sc3c(c2=S)-c2cc(OC)ccc2NC3(C)C)cc1 ?
MT1-MMP act inh: 2; TLR9-MyD88 block: 1; SKN-1 inh: 40*; TLR4 MyD88 comp: 8; NOD2 RIPK2 PPI: -4

Results for Oc1c(C=Nc2ccccc2Cl)[nH]c2ccccc12 ?
MT1-MMP act inh: -34; TLR9-MyD88 block: -1; SKN-1 inh: 1; NOD2 RIPK2 PPI: -4

What do the screens show for `COc1ccc(-c2csc(Nc3ccccc3)n2)cc1`?
MT1-MMP act inh: 2; TLR9-MyD88 block: 3; SKN-1 inh: 35*; TLR4 MyD88 comp: 0; NOD2 RIPK2 PPI: -5

Results for c1ccc(CCNc2nnnn2-c2ccccc2)cc1 ?
MT1-MMP act inh: 1; TLR9-MyD88 block: -2; SKN-1 inh: 37*; TLR4 MyD88 comp: 3; NOD2 RIPK2 PPI: -11

How did CCOC(=O)N1CCC(N2C(=O)c3ccccc3C2Nc2cc(OC)c(OC)c(OC)c2)CC1 (stereo not drawn) do in these assays?
MT1-MMP act inh: -2; TLR9-MyD88 block: -3; SKN-1 inh: -2; TLR4 MyD88 comp: -1; NOD2 RIPK2 PPI: 11

What do the screens show for `O=C(Nc1ccc(Cl)cn1)c1cc2c(s1)-c1ccccc1OC2`?
MT1-MMP act inh: 0; TLR9-MyD88 block: -6; SKN-1 inh: 38*; NOD2 RIPK2 PPI: -7

How did COC(=O)C1=C(C)N=c2s/c(=C/c3cccs3)c(=O)n2C1c1cccs1 (stereo not drawn) do in these assays?
MT1-MMP act inh: -5; TLR9-MyD88 block: 6; SKN-1 inh: 39*; TLR4 MyD88 comp: 6; NOD2 RIPK2 PPI: -1

What do the screens show for `N#Cc1sc2nc(C3CC3)cc(-c3ccccc3)c2c1N`?
MT1-MMP act inh: 2; TLR9-MyD88 block: 5; SKN-1 inh: 13; TLR4 MyD88 comp: 8; NOD2 RIPK2 PPI: 2
